ChEMBL document CHEMBL1141508, “Lysinyl macrocyclic hexaoxazoles: synthesis and selective G-quadruplex stabilizing properties” (Bioorg Med Chem Lett, 2008)
pIC50: −log10 of the molar value.

Columns and labels:
[1] = system: Salmonidae; assay: Binding affinity to salmon testes DNA assessed as transition temperature
Method in brief: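 Salmon testes DNA (15 μM base pair) melted with ligand at 15 μM in 10 mM EPPS pH 7.5, KCl added to 50 mM total K+. Absorbance followed at 260 nm in a 1 cm quartz cuvette; heating in 0.5 °C increments, 1.5 min equilibration per setting, readings averaged over 5 s.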

[2] = species on record: Homo sapiens; assay: Binding affinity to human d(T2AG3)4 DNA assessed as transition temperature
Method in brief: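 UV melting of d[T2G3(T2AG3)3A] (5 μM strand) with macrocycle at 20 μM in 10 mM potassium phosphate pH 7.5, KCl added to 150 mM total K+. Absorbance read at 295 nm, 1 cm quartz cuvette; temperature raised in 0.5 °C steps with 1.5 min equilibration, absorbance averaged over 5 s at each step.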

[3] = Cytotoxicity against human RPMI8402 cells; type: functional, cell-based; settings: RPMI 8402

| SMILES | T [1] | T [2] | pIC50 [3] |
| --- | --- | --- | --- |
| CC(=O)NCCCC[C@@H]1NC(=O)c2coc(n2)-c2coc(n2)-c2coc(n2)[C@H](C(C)C)NC(=O)c2coc(n2)-c2coc(n2)-c2coc1n2 | 76.5 °C | 79 °C |  |
| NCCCC[C@@H]1NC(=O)c2coc(n2)-c2coc(n2)-c2coc(n2)[C@H](CCCCN)NC(=O)c2coc(n2)-c2coc(n2)-c2coc1n2 | 79 °C | 102 °C |  |
| CC(C)[C@@H]1NC(=O)c2coc(n2)-c2coc(n2)-c2coc(n2)[C@H](CCCCN)NC(=O)c2coc(n2)-c2coc(n2)-c2coc1n2 | 76.5 °C | 90 °C |  |
| CC(C)[C@@H]1NC(=O)c2coc(n2)-c2coc(n2)-c2coc(n2)[C@H](C(C)C)NC(=O)c2coc(n2)-c2coc(n2)-c2coc1n2 [HEXAOXAZOLE DIVALINE] | 76.5 °C | 77 °C | 6.40 |
| CC(C)[C@@H]1NC(=O)c2coc(n2)-c2coc(n2)-c2coc(n2)[C@H](CCCCN(C)C)NC(=O)c2coc(n2)-c2coc(n2)-c2coc1n2 | 76 °C | 81 °C |  |
